The structures appear in SMILES notation. In brackets after ≈: the same amount, converted by molar mass.

A word on the MIC: it is the lowest concentration found to suppress growth. A lower MIC goes with inhibition by little substance. One may read the IC50 as the concentration that gives 50% inhibition. High values mean weaker potency, low ones greater potency.

For the first assay, the system named is Escherichia coli. Description: Antibacterial activity against enteropathogenic Escherichia coli ATCC 25922 was determined after 24 hr. The note with it: ATCC 25922, 24 h. The class given is functional.
`C=CCC(=O)Nc1cccnc1C(=O)Nc1nccs1`: the lowest concentration to inhibit growth (MIC) was 125 µg/mL (≈ 434 µM).
The compound `O=CNc1cccnc1C(=O)Nc1nccs1` displayed an MIC of 125 µg/mL (≈ 503 µM).
For `CCC(=O)Oc1cccnc1C(=O)Nc1nccs1`, the MIC worked out at 250 µg/mL (≈ 902 µM).
Consider `O=C(Nc1nccs1)c1ccccn1`, for which the MIC worked out at 12.5 µg/mL (≈ 60.9 µM).
As to `O=C(Nc1cccnc1C(=O)Nc1nccs1)c1ccccc1F`, the MIC was found to be 250 µg/mL (≈ 730 µM).

The next assay relates to Pseudomonas aeruginosa. Description: Antibacterial activity against Pseudomonas aeruginosa ATCC 27853 was determined after 24 hr. The class given is functional. The conditions noted are these: ATCC 27853, 24 h.
Take `C=CCC(=O)Nc1cccnc1C(=O)Nc1nccs1`: the MIC stood at 500 µg/mL (≈ 1730 µM).
The compound `O=CNc1cccnc1C(=O)Nc1nccs1` came in with an MIC of 500 µg/mL (≈ 2010 µM).
On to `CCC(=O)Oc1cccnc1C(=O)Nc1nccs1`, for which the MIC came to 500 µg/mL (≈ 1800 µM).
In turn, `O=C(Nc1nccs1)c1ccccn1` came in with an MIC of 250 µg/mL (≈ 1220 µM).
`O=C(Nc1cccnc1C(=O)Nc1nccs1)c1ccccc1F`: the MIC came to 250 µg/mL (≈ 730 µM).

The target in the next assay is T1, Methionine aminopeptidase (Escherichia coli K-12, UniProt P0AE18).
T1 sequence (P0AE18 whole entry): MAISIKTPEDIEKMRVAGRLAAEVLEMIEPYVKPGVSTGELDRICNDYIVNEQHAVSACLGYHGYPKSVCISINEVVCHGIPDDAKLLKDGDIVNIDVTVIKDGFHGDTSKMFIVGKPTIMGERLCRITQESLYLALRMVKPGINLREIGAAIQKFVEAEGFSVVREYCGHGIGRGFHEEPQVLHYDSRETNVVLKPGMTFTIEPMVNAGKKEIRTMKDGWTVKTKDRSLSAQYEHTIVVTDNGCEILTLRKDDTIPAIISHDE
Description: Inhibitory activity against Methionine aminopeptidase 1 from Escherichia coli.
Details: not given
In a few lines: (§1)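 Co(II)-activated enzyme: preincubated 30 min in 25 mM HEPES pH 7.5, 150 mM KCl, 15 mM methionine, 500 μM CoCl2. Chromogenic assay in 50 mM MOPS pH 7.0 with 1 mM DTNB and 100 μM thiopeptolide Met-S-Gly-Phe-OH. Final enzyme was 150 nM for EcMetAP1 and 330 nM for ScMetAP1. Hydrolysis read at 412 nm for 60 s. IC50 from inhibitor dilutions, […].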
`O=C(Oc1cccnc1C(=O)Nc1nccs1)c1ccccc1[N+](=O)[O-]` returned an IC50 of 2100 nM.
The compound `C/C=C(\C)C(=O)Nc1cccnc1C(=O)Nc1nccs1` displayed a half-maximal inhibitory concentration (IC50) of 280 nM.
For `CC(C)(C)OC(=O)Nc1cccnc1C(=O)Nc1nccs1`, the midpoint of inhibition, the IC50, lay at 180 nM.
As to `O=C(Nc1nccs1)c1ncccc1NC(=O)C(F)(F)F`, 340 nM corresponded to half-maximal inhibition (IC50).
Consider `O=C(Oc1cccnc1C(=O)Nc1nccs1)c1ccc(F)cc1`, for which the IC50 stood at 1100 nM.
`CO[C@@H]1[C@H](OC(=O)/C=C/C=C/C=C/C=C/C(=O)O)CC[C@]2(CO2)[C@H]1[C@@]1(C)O[C@@H]1CC=C(C)C` [FUMAGILLIN] yielded an IC50 of more than 100000 nM.
On to `COc1cccc(C(=O)Oc2cccnc2C(=O)Nc2nccs2)c1[N+](=O)[O-]`, for which the IC50 is 1700 nM.
As to `O=C(Oc1cccnc1C(=O)Nc1nccs1)c1cccc([N+](=O)[O-])c1`, half-maximal inhibition (IC50) required 600 nM.
On the same count and under the same terms, for `Nc1cccnc1C(=O)Nc1nccs1` the value was 1700 nM; for `CC(C)(C)C(=O)Oc1cccnc1C(=O)Nc1nccs1`, 680 nM.
Compound `C=CCC(=O)Nc1cccnc1C(=O)Nc1nccs1` registered an IC50 of 130 nM.
Still for that read-out and setting: for `C=C(C)CC(=O)Nc1cccnc1C(=O)Nc1nccs1` the value was 150 nM; for `O=CNc1cccnc1C(=O)Nc1nccs1`, 330 nM; for `O=C(Nc1cccnc1C(=O)Nc1nccs1)c1ccccc1`, 890 nM.
The compound `CCCCCC(=O)Nc1cccnc1C(=O)Nc1nccs1` yielded an IC50 of 380 nM.
For the compound `CCCCCC(=O)Oc1cccnc1C(=O)Nc1nccs1`, it took 1020 nM to reach half-maximal inhibition (IC50).
Turning to `O=C(Oc1cccnc1C(=O)Nc1nccs1)c1ccccc1`, 1220 nM corresponded to half-maximal inhibition (IC50).
`CC(=O)Oc1ccccc1C(=O)Oc1cccnc1C(=O)Nc1nccs1` displayed an IC50 of 1600 nM.
The compound `CCC(=O)Oc1cccnc1C(=O)Nc1nccs1` returned an IC50 of 5400 nM.
Regarding `O=C(Nc1nccs1)c1ccccn1`, the IC50 is 5000 nM.
In the case of `O=C(Nc1cccnc1C(=O)Nc1nccs1)c1ccccc1F`, the half-inhibitory concentration (IC50) turned out to be 280 nM.

For a further assay, the system named is Staphylococcus aureus. Description: Antibacterial activity against Staphylococcus aureus ATCC 25923 was determined after 24 hr. The class given is functional. The note with it: ATCC 25923, 24 h.
`C=CCC(=O)Nc1cccnc1C(=O)Nc1nccs1` had an MIC of 62.5 µg/mL (≈ 217 µM).
In the case of `O=CNc1cccnc1C(=O)Nc1nccs1`, the MIC came out at 62.5 µg/mL (≈ 252 µM).
On the same count and under the same terms, for `CCC(=O)Oc1cccnc1C(=O)Nc1nccs1` the value was 125 µg/mL (≈ 451 µM).
As to `O=C(Nc1nccs1)c1ccccn1`, the MIC worked out at 2 µg/mL (≈ 9.74 µM).
With `O=C(Nc1cccnc1C(=O)Nc1nccs1)c1ccccc1F`, the MIC stood at 15.6 µg/mL (≈ 45.6 µM).

In a further assay the test system is Escherichia coli. Description: Selectivity of inhibitory activity of Methionine aminopeptidase 1 from Escherichia coli to Methionine aminopeptidase 1 from Saccharomyces cerevisiae.
Details: not given
For the compound `O=C(Oc1cccnc1C(=O)Nc1nccs1)c1ccccc1[N+](=O)[O-]`, the Ratio was less than 0.021.
`C/C=C(\C)C(=O)Nc1cccnc1C(=O)Nc1nccs1`: the Ratio turned out to be 0.026.
Take `CC(C)(C)OC(=O)Nc1cccnc1C(=O)Nc1nccs1`: the Ratio amounted to 0.054.
For `O=C(Nc1nccs1)c1ncccc1NC(=O)C(F)(F)F`, the Ratio was 0.069.
`O=C(Oc1cccnc1C(=O)Nc1nccs1)c1ccc(F)cc1`: the Ratio came to 0.018.
For `COc1cccc(C(=O)Oc2cccnc2C(=O)Nc2nccs2)c1[N+](=O)[O-]`, the Ratio was determined as 0.56.
Turning to `O=C(Oc1cccnc1C(=O)Nc1nccs1)c1cccc([N+](=O)[O-])c1`, the Ratio was less than 0.006.
`Nc1cccnc1C(=O)Nc1nccs1`: the Ratio was determined as 0.052.
As to `CC(C)(C)C(=O)Oc1cccnc1C(=O)Nc1nccs1`, the Ratio was 0.87.
Regarding `C=CCC(=O)Nc1cccnc1C(=O)Nc1nccs1`, the Ratio was determined as 0.34.
On to `C=C(C)CC(=O)Nc1cccnc1C(=O)Nc1nccs1`, for which the Ratio was 0.032.
On to `O=CNc1cccnc1C(=O)Nc1nccs1`, for which the Ratio amounted to 1.
Take `O=C(Nc1cccnc1C(=O)Nc1nccs1)c1ccccc1`: the Ratio was less than 0.0089.
For the compound `CCCCCC(=O)Nc1cccnc1C(=O)Nc1nccs1`, the Ratio was determined as 0.61.
In the case of `CCCCCC(=O)Oc1cccnc1C(=O)Nc1nccs1`, the Ratio stood at 0.59.
The same measure, in the same setting: in the case of `O=C(Oc1cccnc1C(=O)Nc1nccs1)c1ccccc1` it was 1.2.
The same measure, in the same setting: for `CC(=O)Oc1ccccc1C(=O)Oc1cccnc1C(=O)Nc1nccs1` the value was 0.11; for `CCC(=O)Oc1cccnc1C(=O)Nc1nccs1`, 14; for `O=C(Nc1nccs1)c1ccccn1`, 0.71.
Take `O=C(Nc1cccnc1C(=O)Nc1nccs1)c1ccccc1F`: the Ratio is less than 0.0028.

The target of a further assay is T2, Methionine aminopeptidase 1 (Saccharomyces cerevisiae S288c, UniProt Q01662).
T2 sequence (Q01662 whole entry): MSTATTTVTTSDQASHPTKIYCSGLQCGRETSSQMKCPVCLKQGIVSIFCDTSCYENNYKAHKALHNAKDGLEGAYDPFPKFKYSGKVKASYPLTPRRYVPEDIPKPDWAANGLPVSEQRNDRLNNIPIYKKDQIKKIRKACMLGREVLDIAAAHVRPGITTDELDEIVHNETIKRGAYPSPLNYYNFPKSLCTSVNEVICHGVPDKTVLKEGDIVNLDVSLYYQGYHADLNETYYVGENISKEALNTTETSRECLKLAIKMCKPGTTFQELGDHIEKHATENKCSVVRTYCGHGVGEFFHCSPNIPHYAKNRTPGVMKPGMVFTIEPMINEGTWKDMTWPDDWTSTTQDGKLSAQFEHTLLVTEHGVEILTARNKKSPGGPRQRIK
Description: Inhibitory activity against type I methionine aminopeptidase from Saccharomyces cerevisiae.
Details: not given
In a few lines: as §1
`O=C(Oc1cccnc1C(=O)Nc1nccs1)c1ccccc1[N+](=O)[O-]` displayed a half-maximal inhibitory concentration (IC50) of more than 100000 nM.
In turn, `C/C=C(\C)C(=O)Nc1cccnc1C(=O)Nc1nccs1` showed an IC50 of 10900 nM.
In turn, `CC(C)(C)OC(=O)Nc1cccnc1C(=O)Nc1nccs1` gave an IC50 of 3350 nM.
For `O=C(Nc1nccs1)c1ncccc1NC(=O)C(F)(F)F`, the IC50 was found to be 4920 nM.
The compound `O=C(Oc1cccnc1C(=O)Nc1nccs1)c1ccc(F)cc1` yielded a 50% inhibitory concentration (IC50) of 62000 nM.
Still for that read-out and setting: in the case of `CO[C@@H]1[C@H](OC(=O)/C=C/C=C/C=C/C=C/C(=O)O)CC[C@]2(CO2)[C@H]1[C@@]1(C)O[C@@H]1CC=C(C)C` [FUMAGILLIN] it was more than 100000 nM.
`COc1cccc(C(=O)Oc2cccnc2C(=O)Nc2nccs2)c1[N+](=O)[O-]`: the concentration for half-maximal inhibition (IC50) was 3020 nM.
As for `O=C(Oc1cccnc1C(=O)Nc1nccs1)c1cccc([N+](=O)[O-])c1`, the IC50 was more than 100000 nM.
Regarding `Nc1cccnc1C(=O)Nc1nccs1`, the IC50 came out at 32800 nM.
Compound `CC(C)(C)C(=O)Oc1cccnc1C(=O)Nc1nccs1` came in with an IC50 of 780 nM.
`C=CCC(=O)Nc1cccnc1C(=O)Nc1nccs1` gave an IC50 of 380 nM.
Still for that read-out and setting: for `C=C(C)CC(=O)Nc1cccnc1C(=O)Nc1nccs1` the value was 4670 nM.
Compound `O=CNc1cccnc1C(=O)Nc1nccs1` yielded an IC50 of 320 nM.
`O=C(Nc1cccnc1C(=O)Nc1nccs1)c1ccccc1`: the IC50 is more than 100000 nM.
Still for that read-out and setting: for `CCCCCC(=O)Nc1cccnc1C(=O)Nc1nccs1` the value was 620 nM; for `CCCCCC(=O)Oc1cccnc1C(=O)Nc1nccs1`, 1740 nM.
Turning to `O=C(Oc1cccnc1C(=O)Nc1nccs1)c1ccccc1`, the IC50 turned out to be 1030 nM.
Take `CC(=O)Oc1ccccc1C(=O)Oc1cccnc1C(=O)Nc1nccs1`: the IC50 was found to be 15000 nM.
`CCC(=O)Oc1cccnc1C(=O)Nc1nccs1` displayed an IC50 of 380 nM.
Still for that read-out and setting: in the case of `O=C(Nc1nccs1)c1ccccn1` it was 7000 nM.
Still for that read-out and setting: in the case of `O=C(Nc1cccnc1C(=O)Nc1nccs1)c1ccccc1F` it was more than 100000 nM.
